# Reference: article PMC8861878 (The Journal of pharmacy and pharmacology, 2020)
# How the values were obtained:
# [1] = Glucuronidation of isobavachin by pooled HLM, enzyme kinetics; type: in vitro ADME, human
# UGT1A1 = biological target: T1, UGT1A1 (Homo sapiens, UniProt P22309); experiment: Glucuronidation of isobavachin by recombinant UGT1A1, enzyme kinetics; type: in vitro ADME; details: formation of G1, substrate inhibition model
# T1 sequence (P22309 26-533): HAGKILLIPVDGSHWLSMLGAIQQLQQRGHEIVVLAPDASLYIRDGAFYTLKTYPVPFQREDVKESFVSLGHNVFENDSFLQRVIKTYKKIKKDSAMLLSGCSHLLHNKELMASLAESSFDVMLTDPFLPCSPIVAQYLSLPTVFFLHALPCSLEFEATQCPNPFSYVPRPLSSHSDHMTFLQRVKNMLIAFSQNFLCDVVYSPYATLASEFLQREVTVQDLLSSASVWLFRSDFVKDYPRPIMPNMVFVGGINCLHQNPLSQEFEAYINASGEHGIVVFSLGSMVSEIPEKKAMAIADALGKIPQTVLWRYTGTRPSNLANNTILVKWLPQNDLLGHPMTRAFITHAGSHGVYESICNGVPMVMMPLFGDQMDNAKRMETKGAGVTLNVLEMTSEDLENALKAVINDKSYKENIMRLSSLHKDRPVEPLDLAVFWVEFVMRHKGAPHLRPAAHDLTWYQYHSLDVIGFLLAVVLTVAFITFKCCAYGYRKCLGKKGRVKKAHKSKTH
# UGT1A7 = biological target: T2, UGT1A7 (Homo sapiens, UniProt Q9HAW7); experiment: Glucuronidation of isobavachin by recombinant UGT1A7, enzyme kinetics; type: in vitro ADME; details: formation of G1, substrate inhibition model
# T2 sequence (Q9HAW7 26-530): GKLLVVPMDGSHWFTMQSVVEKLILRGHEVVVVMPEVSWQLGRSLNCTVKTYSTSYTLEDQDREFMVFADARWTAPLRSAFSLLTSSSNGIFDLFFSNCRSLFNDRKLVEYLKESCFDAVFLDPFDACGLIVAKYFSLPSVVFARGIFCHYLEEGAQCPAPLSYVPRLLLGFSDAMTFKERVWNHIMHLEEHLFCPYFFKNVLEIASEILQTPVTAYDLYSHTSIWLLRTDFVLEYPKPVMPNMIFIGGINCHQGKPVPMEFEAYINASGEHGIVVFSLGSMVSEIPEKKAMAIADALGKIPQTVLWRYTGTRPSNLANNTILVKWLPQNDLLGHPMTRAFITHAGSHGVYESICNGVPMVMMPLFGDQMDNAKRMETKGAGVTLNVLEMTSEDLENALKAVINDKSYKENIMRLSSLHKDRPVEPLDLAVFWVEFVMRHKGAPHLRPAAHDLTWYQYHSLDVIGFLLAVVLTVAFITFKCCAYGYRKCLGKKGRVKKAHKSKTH
# CYP2B6 = biological target: T3, CYP2B6 (Homo sapiens, UniProt P20813); experiment: Inhibition of CYP2B6; type: in vitro ADME
# T3 sequence (P20813 1-491): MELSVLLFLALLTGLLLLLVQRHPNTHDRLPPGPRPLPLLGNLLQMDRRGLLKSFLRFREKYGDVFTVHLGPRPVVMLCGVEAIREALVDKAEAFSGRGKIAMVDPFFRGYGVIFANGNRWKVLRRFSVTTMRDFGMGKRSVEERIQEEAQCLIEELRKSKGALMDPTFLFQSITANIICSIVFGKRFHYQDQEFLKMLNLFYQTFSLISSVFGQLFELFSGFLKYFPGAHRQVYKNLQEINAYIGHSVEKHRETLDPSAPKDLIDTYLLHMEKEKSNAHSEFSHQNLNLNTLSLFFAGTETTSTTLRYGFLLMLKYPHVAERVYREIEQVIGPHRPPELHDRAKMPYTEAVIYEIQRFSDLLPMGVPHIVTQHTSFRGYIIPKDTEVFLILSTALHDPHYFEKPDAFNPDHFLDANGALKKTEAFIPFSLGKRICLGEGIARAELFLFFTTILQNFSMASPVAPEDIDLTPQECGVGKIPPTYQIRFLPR
# CYP3A4 = CYP3A4 (Homo sapiens, UniProt P08684); experiment: Inhibition of CYP3A4; type: in vitro ADME; details: isobavachin 1, 10, 100 μM; substrate nifedipine (40 μM)
# Procedure, shortened: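 Recombinant human CYPs (CYP1A2 and 3A4 at 0.05 mg/ml; CYP2C8 and 2E1 at 0.1 mg/ml) with probe substrate in Tris-HCl 50 mM pH 7.4, MgCl2 5 mM and NADPH 1 mM at 37 °C for 60 min. Run without (control) or with test compound at 1, 10 or 100 μM. Acetonitrile stop; metabolite by UHPLC-TQD-MS; activity versus control, triplicate.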
# UGT1A9 = biological target: T4, UGT1A9 (Homo sapiens, UniProt O60656); experiment: Inhibition of UGT1A9; type: in vitro ADME
# T4 sequence (O60656 26-530): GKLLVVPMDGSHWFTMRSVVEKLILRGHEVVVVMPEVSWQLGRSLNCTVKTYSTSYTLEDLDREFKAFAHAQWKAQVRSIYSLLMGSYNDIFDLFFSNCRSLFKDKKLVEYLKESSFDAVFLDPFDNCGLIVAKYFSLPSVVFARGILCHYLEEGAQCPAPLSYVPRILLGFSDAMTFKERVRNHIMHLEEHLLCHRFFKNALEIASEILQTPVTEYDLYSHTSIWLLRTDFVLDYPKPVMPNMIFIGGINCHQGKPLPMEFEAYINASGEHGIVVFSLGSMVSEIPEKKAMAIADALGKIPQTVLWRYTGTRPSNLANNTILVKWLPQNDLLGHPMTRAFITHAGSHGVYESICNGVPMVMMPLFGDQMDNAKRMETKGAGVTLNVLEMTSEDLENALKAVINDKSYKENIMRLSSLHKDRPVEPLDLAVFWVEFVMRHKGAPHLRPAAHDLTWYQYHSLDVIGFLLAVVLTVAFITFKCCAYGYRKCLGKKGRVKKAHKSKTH
# [2] = intragastric administration of Psoraleae Fructus extracts (1.2 g/kg); cited from earlier work
# [3] = based on the smallest AIC and SC values
# Sequence of CYP3A4 (P08684 whole entry): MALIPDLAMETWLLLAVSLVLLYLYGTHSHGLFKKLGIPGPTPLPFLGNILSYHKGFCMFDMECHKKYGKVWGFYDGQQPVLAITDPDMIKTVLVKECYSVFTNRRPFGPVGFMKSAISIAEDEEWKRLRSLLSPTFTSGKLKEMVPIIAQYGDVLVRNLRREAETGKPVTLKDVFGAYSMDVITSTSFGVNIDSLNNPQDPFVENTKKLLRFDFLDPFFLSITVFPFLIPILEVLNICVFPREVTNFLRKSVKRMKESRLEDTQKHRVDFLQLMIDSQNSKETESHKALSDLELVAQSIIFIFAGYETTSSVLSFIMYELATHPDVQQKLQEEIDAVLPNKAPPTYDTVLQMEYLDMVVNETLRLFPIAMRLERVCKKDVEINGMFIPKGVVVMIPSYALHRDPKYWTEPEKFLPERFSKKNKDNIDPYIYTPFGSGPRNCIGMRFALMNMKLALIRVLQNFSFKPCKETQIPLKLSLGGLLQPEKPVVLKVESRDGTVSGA
smiles,measurement,setting,value
CC(C)=CCc1c(O)ccc2c1O[C@H](c1ccc(O)cc1)CC2=O [isobavachin],CLint (CLmax),"[1]; formation of G1, Hill equation (CLmax)",148.79 ± 9.36 μl/min per mg
same,CLint (CLmax),"[1]; formation of G2, substrate inhibition model",21.82 ± 4.35 μl/min per mg
same,Ki,UGT1A1; substrate inhibition constant,40.82 ± 9.70 µM
same,Vmax,UGT1A1,7735.0 ± 1186.0 pmol/min per mg
same,Ki,UGT1A7; substrate inhibition constant,27.54 ± 5.39 µM
same,CLint (CLmax),UGT1A7,109.18 ± 24.17 μl/min per mg
same,Vmax,UGT1A7,3593.00 ± 487.20 pmol/min per mg
same,IC50,CYP2B6,5 ± 0.48 µM
same,residual activities,CYP2B6; 10 μM isobavachin,30.86 % of the negative control
same,Ki,"CYP2B6; substrate bupropion, competitive model (not selected)",0.35 ± 0.11 µM
same,Ki,"CYP2B6; substrate bupropion, mixed-type model (not selected)",1.46 ± 0.62 µM
same,Ki,"CYP2B6; substrate bupropion, non-competitive model (selected, smallest AIC and SC)",1.93 ± 0.18 µM
same,Inhibition type,CYP2B6; [3],non-competitive inhibition mode
same,α,"CYP2B6; substrate bupropion, mixed-type model",1.49 ± 0.92
same,inhibitory effects,CYP3A4,negligible or weak
same,IC50,UGT1A9,1.21 ± 0.3 µM
same,residual activities,UGT1A9; 10 μM isobavachin,16.51 % of the negative control
same,Ki,"UGT1A9; substrate propofol, competitive model (not selected)",0.2 ± 0.03 µM
same,Ki,"UGT1A9; substrate propofol, mixed-type model (not selected)",0.43 ± 0.14 µM
same,Ki,"UGT1A9; substrate propofol, non-competitive model (selected, smallest AIC and SC)",0.44 ± 0.04 µM
same,Inhibition type,UGT1A9; [3],non-competitive inhibition mode
same,α,"UGT1A9; substrate propofol, mixed-type model",1.05 ± 0.70
same,exposure,[2],about 13.2 nM
